An excerpt weighted towards active compounds, which were near 2% of everything screened.
XBP1 UPR activ: activators of adaptive arm of unfolded protein response (XBP1); activation, % at 20 µM; AID 463104; CHO-XBP1 luciferase reporter, IRE1-XBP1 UPR activation, luminescence; percent of tunicamycin response, DMSO as zero; 330,000 compounds, 0.33% hits;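 active means versus positive control, 20 µM dose yields 30% or more activation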;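 further: 100% = tunicamycin at 10 µg/mL and 0% = DMSO only wells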
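Material – CHO cell line with stable XBP1 luciferase reporter · Buffer or medium – F12 plus 10% FBS · Compound – single point, 20 µM final compound, 1% DMSO · Schedule – 16-18 h cell attachment at 37 °C, then 6 h compound exposure · Signal – Steady-Glo luminescence read · Benchmarks – high control tunicamycin 10 µg/mL final, low control DMSO vehicle only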
UPR CHOP act: apoptotic UPR (CHOP) activation. CHO-CHOP luciferase reporter, luminescence; percent of tunicamycin response over DMSO baseline. activation, % at 10 µM. 330,000 compounds, 0.34% hits. AID 449763;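 active means at 10 µM dose, activation of 40% or more, normalized to positive control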;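 further: 100% = tunicamycin at 10 µg/mL and 0% = DMSO alone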
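Test system: CHO-CHOP cells, stable luciferase reporter of PERK-eIF2a-CHOP signalling | Quantity: 500 CHO-CHOP cells per well | Buffer or medium: F12 plus 10% serum | Compound dosing: 10 µM single point, 0.5% DMSO | Schedule: 6 h compound treatment, 37 °C | Signal: Luciferase luminescence | Control set: Tunicamycin high control, DMSO low control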
MC4R ag barr: human MC4R agonism via beta-arrestin; 360,000 compounds, 0.98% hits; U2OS MC4R beta-arrestin complementation, luminescence; percent of melanotan II response, DMSO zero; P32245; activation, % at 8.9 µM;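 active means activation above a per-plate cutoff, the mean activation of sample wells on that plate plus 3 SD, cut at about 8% in these data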
Target sequence (P32245 whole entry, looked up): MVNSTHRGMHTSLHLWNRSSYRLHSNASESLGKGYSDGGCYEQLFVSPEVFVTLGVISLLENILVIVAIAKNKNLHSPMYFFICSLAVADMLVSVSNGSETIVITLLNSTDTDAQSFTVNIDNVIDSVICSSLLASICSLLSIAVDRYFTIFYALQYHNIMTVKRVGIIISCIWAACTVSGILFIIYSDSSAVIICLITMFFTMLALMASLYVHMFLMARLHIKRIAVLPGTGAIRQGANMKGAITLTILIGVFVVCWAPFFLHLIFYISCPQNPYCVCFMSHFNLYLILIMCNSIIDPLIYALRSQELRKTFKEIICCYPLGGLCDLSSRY
MC4R antagonist: blocks human MC4R cAMP signaling | P32245 | MC4R-expressing cells, MTII-stimulated cAMP, LANCE TR-FRET | inhibition, % at 6.5 µM | 360,000 compounds, 0.48% hits | AID 540295;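 active means inhibition above its plate's cutoff, the mean of tested wells on that plate plus 3 SD, cut at about 29% in these data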;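 further: 0% = Melanotan II alone and 100% = Melanotan II plus saturating MCL0020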
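material = U2OS cells stably expressing human melanocortin 4 receptor (MC4R) | also added = Melanotan II challenge | dosing = single nominal compound dose of 6.5 µM | detection = TR-FRET with Eu-cAMP and labeled anti-cAMP, 671 nm | replication = singlicate | timing = compound 30 min, challenge 1 h, detection 1 h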
Bfl-1 A1 inh: inhibitors of the anti-apoptotic protein A1, read as caspase activation. MEF A1-2A-BIM cells, Caspase-Glo 3/7 luminescence, 3 h; percent of clofoctol response, vehicle zero. caspase activation, % (no concentration beside the values). 330,000 compounds, 0.066% hits. AID 2462;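 active means over half of replicate activation scores above 10%, or exactly half above 10 with the replicate mean above 10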
MC4R barr conf: human MC4R beta-arrestin agonism confirmation. activation, % at 8.9 µM. U2OS MC4R beta-arrestin recruitment, luminescence; scaled DMSO 0%, Melanotan II 100%. shares compounds with MC4R ag barr. 2,400 compounds, 31% hits;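 active means mean activation across replicates above the hit cutoff set in the earlier primary screen, cut at about 8% in these data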
MOR-DOR barr ag: activates mu-delta opioid heterodimer, MC4R agonist counter-screen; activation, % at 9.2 µM; U2OS PathHunter beta-arrestin, beta-gal luminescence; percent of deltorphin B response, DMSO zero; 2,400 compounds, 5.8% hits; shares compounds with MC4R ag barr; AID 602194;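 active means mean activation across replicates exceeds the hit threshold derived in the earlier primary screen, cut at about 18% in these data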;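 further: 100% = deltorphin B at 0.9 µM final and 0% = DMSO alone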
An asterisk follows results filed as active; / = no result shown.

SMILES	XBP1 UPR activ	UPR CHOP act	MC4R ag barr	MC4R antagonist	Bfl-1 A1 inh	MC4R barr conf	MOR-DOR barr ag
COC(=O)c1ccsc1NC(=O)CN1CCN(Cc2ccc3c(c2)OCO3)CC1	1.8	-2.0	0.2	1.4	-0.6	/	/
CCCCCCN1C[C@H](n2cc(-c3ccc(F)cc3)nn2)[C@@H](O)C[C@@H]1c1ccc(Cl)cc1	/	/	0.5	1.3	/	/	/
C/C(=N/NS(=O)(=O)c1ccc(C)cc1)c1c(O)c2ccccc2oc1=O	-3.2	1.7	-0.4	0.5	-0.8	/	/
Cn1nc(-c2ccccc2)cc1NC(=O)Nc1ccc(C(C)(C)C)cc1	-1.7	-1.2	11.5*	6.7	0.7	1.1	5.3
FC(F)(F)c1cc(-c2cccs2)nc2cc(-c3cccs3)nn12	2.2	0.8	25.0*	0.6	0.4	2.4	4.0
O=C(CCCCCn1c(=S)[nH]c2ccccc2c1=O)NCc1ccc2c(c1)OCO2	-2.4	-1.9	10.1*	14.8	-0.2	2.2	2.5
COc1cc(COc2ccc(-c3nnco3)cc2)ccc1OC(F)F	4.3	2.1	11.9*	2.1	-0.6	6.6	8.3
COc1ccc(OC)c(CC(=O)Nc2ccc3c(c2)c(=O)n(C)n3Cc2cccc(C(F)(F)F)c2)c1	/	/	-0.8	12.4	/	/	/
COc1cc(NC(=O)c2ccc(Cl)cc2Cl)ccc1NC(=O)c1cccs1	1.7	1.4	21.0*	22.8	-0.1	1.4	6.0
N#Cc1ccc(-c2cccnc2)nc1SCC(=O)c1ccccc1	5.6	8.2	11.2*	7.7	-1.4	7.0	2.5
O=C(Nc1ccccc1-c1ccccc1)c1cc(C(F)(F)F)cc(C(F)(F)F)c1	-2.9	-0.9	17.2*	13.3	0.8	-0.9	4.4
Cc1ccc(N=Nc2ccc(O)c3ncccc23)cc1	/	/	11.0*	15.9	-1.3	-1.3	0.3
COc1cccc(CNC(=O)c2ccc(CS(=O)Cc3ccccc3Cl)o2)c1 (centres undefined)	/	/	-0.1	-0.1	/	/	/
O=C(Cc1c(O)c2ccccc2oc1=O)c1ccc(F)cc1	-0.3	5.3	10.9*	6.5	-5.9	1.1	3.1
O=C(Nc1ccn(Cc2ccccc2F)n1)c1ccc(COc2cc(Cl)ccc2Cl)o1	1.1	1.9	6.0	1.6	-1.3	/	/
COc1ccc(CC(N)c2csc(Nc3ccc(C(=O)c4ccccc4)cc3)n2)cc1 (centres undefined)	/	/	5.2	3.9	/	/	/
CC1CCC(C(C)C)C(OC(=O)C[n+]2cc(-c3ccc(Cl)cc3)n3c2CCC3)C1 (centres undefined)	2.1	0.4	17.4*	14.4	0.6	4.1	4.2
O=C(NC1CCCCC1)c1cccc(NC(=O)c2ccccc2Cl)c1	/	/	-1.3	-0.6	/	/	/
CS(=O)(=O)c1ccc2nc(NC(=O)c3ccccc3Cl)sc2c1	-5.1	4.3	-0.1	9.0	-6.3	/	/
CCOC(=O)c1c(NC(=O)CN2CCCc3ccccc32)sc(C(C)=O)c1C	-0.7	1.6	23.0*	4.3	0.3	2.3	2.3
O=C(CSc1nc2ccc(NC(=O)CSc3nnnn3-c3ccccc3)cc2s1)Nc1ccccc1	-1.6	0.2	14.3*	18.2	1.2	7.5	4.2
Cc1ccccc1OCCC(=O)Nc1ccc(S(=O)(=O)N2CCCC2)cc1	/	/	-2.3	8.1	/	/	/
Cc1cc(NC(=O)CCSc2nc(-c3ccco3)cc(C(F)(F)F)n2)no1	1.5	-0.7	9.9*	7.5	0.2	2.9	6.0
O=C(CN1c2ccccc2Sc2ccccc21)NNC(=O)Nc1ccc(Cl)cc1	-0.4	2.4	2.7	5.4	0.8	/	/
NC(Cc1ccc(C(F)(F)F)cc1)c1csc(Nc2ccc(C(=O)NCc3ccco3)cn2)n1 (centres undefined)	/	/	15.8*	11.1	/	32.1*	12.8
SMILES	XBP1 UPR activ	UPR CHOP act	MC4R ag barr	MC4R antagonist	Bfl-1 A1 inh	MC4R barr conf	MOR-DOR barr ag
O=[N+]([O-])c1ccc2c(c1)C(=Nc1ccccc1)c1ccccc1-2	/	/	11.4*	-5.1	/	1.7	4.2
O=C(NCCc1csc(-c2ccccc2)n1)c1c(F)cccc1F	-1.4	-0.3	0.6	13.7	0.7	/	/
Cc1ccc(C)c(Oc2ncnc(N)c2[N+](=O)[O-])c1	-2.1	0.4	-1.4	-0.1	-0.6	/	/
Cc1ccc(OCC(=O)Oc2c(C)cccc2C)cc1	-2.3	0.5	3.5	13.6	0.6	/	/
COCCNC(=S)N/N=C/c1ccc([N+](=O)[O-])cc1	0.9	-1.4	-0.5	-1.0	-0.3	/	/
O=C1C(=C(c2ccccc2)N2CCOCC2)Cc2ccccc21	/	/	-3.8	22.0	/	/	/
CCNC(=S)N/N=C/c1cc(Br)cc(Br)c1OC	-1.1	-0.6	11.6*	23.6	0.2	1.7	7.7
O=C(Nc1ccc(Cl)c(Cl)c1)c1csc(-c2ccccc2)n1	-1.9	0.7	19.8*	3.6	-0.2	6.2	3.3
CCc1nc2ccc(C(=O)NCCCN3CCCC3=O)cn2c1N(C)C(=O)c1cccc(OC)c1	/	/	-0.7	-2.1	/	/	/
CC1(C(=O)O)CCN1C(=O)c1cccc(C(F)(F)F)c1 (centres undefined)	/	/	-1.8	7.1	/	/	/
CC(=O)c1nnn(-c2nc(N)nc(N(c3ccccc3)c3ccccc3)n2)c1C	-2.8	1.8	0.5	19.2	-0.7	/	/
O=c1oc2ccccc2cc1-c1cn2ccccc2n1	-9.8	-8.8	11.1*	-1.9	-9.1	1.3	5.0
COc1cc(NC(=O)c2ccc(-c3ccc(F)c(F)c3)c3ccoc23)cc(OC)c1OC	/	/	13.7*	7.2	/	4.7	4.8
Cc1ccc2sc(N(CCCN(C)C)C(=O)c3ccc(Br)s3)nc2c1C	4.0	2.0	21.6*	-1.7	0.6	18.9*	11.5
COc1ccc(C(NC(=O)C2CCN(CCOc3ccc(Cl)cc3Cl)CC2)c2cccs2)cc1 (centres undefined)	/	/	110.7*	4.8	/	32.5*	11.1
CC1(C(=O)NS(=O)(=O)Cc2ccccc2C(F)(F)F)CCN1C(=O)c1ccco1 (centres undefined)	/	/	0.7	-2.0	/	/	/
COCCN(C(=O)CSc1ccc2c(c1)OCCO2)c1c(N)n(CC(C)C)c(=O)[nH]c1=O	-0.8	-0.3	-1.2	4.7	-0.7	/	/
CC(C)CC1NC(=O)c2cc3ccccc3cc2-n2c1nc1ccc(F)cc1c2=O (centres undefined)	/	/	0.9	12.4	/	/	/
